{
  "source": "ChEMBL document CHEMBL5131497",
  "about": "“Design, Synthesis, and Characterization of TNP-2198, a Dual-Targeted Rifamycin-Nitroimidazole Conjugate with Potent Activity against Microaerophilic and Anaerobic Bacterial Pathogens” (J Med Chem, 2022)",
  "assay_type_in_all_cases": "functional",
  "key": {"Clostridioides difficile [1]": {"test_system": "Clostridioides difficile", "assay": "Antibacterial activity against fluoroquinolone-resistant Clostridioides difficile CB1941 harboring gyrAD71Y/T82A mutant measured after 3 days", "details": "CB1941, 72 h, time 3 day"}, "Clostridioides difficile [2]": {"test_system": "Clostridioides difficile", "assay": "Antibacterial activity against rifampicin/fluoroquinolone-resistant Clostridioides difficile CB1940 harboring rpoBQ489K/gyrAA118S mutant at 1:1 compound to metronidazole molar ratio measured after 3 days in presence of metronidazole", "details": "CB1940, 72 h, time 3 day"}, "Clostridioides difficile [3]": {"test_system": "Clostridioides difficile", "assay": "Antibacterial activity against Clostridioides difficile BAA 1382"}, "Prevotella disiens [4]": {"test_system": "Prevotella disiens", "assay": "Antibacterial activity against Prevotella disiens MMX 3446"}, "Clostridioides difficile [5]": {"test_system": "Clostridioides difficile", "assay": "Antibacterial activity against fluoroquinolone-resistant Clostridioides difficile CB1941 harboring gyrAD71Y/T82A mutant at 1:1 compound to metronidazole molar ratio measured after 3 days in presence of metronidazole", "details": "CB1941, 72 h, time 3 day"}, "Clostridioides difficile [6]": {"test_system": "Clostridioides difficile", "assay": "Antibacterial activity against rifampicin-resistant Clostridioides difficile CB1934 harboring rpoBQ489K mutant measured after 3 days", "details": "CB1934, 72 h, time 3 day"}, "Clostridioides difficile [7]": {"test_system": "Clostridioides difficile", "assay": "Antibacterial activity against rifampicin-resistant Clostridioides difficile harboring rpoBQ489K mutant"}, "Gardnerella vaginalis [8]": {"test_system": "Gardnerella vaginalis", "assay": "Antibacterial activity against Gardnerella vaginalis ATCC 14018"}, "Peptostreptococcus sp.": {"test_system": "Peptostreptococcus sp.", "assay": "Antibacterial activity against Peptostreptococcus magnus ATCC 14956"}, "Helicobacter pylori [9]": {"test_system": "Helicobacter pylori", "assay": "Antibacterial activity against metronidazole-resistant Helicobacter pylori CB1573 harboring rdxAR16S mutant at 1:1 compound to metronidazole molar ratio measured after 5 days in presence of metronidazole by agar dilution method", "details": "CB1573, 120 h, time 5 day", "in_short": "(§1)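 Agar dilution per CLSI. Wild-type ATCC 700392 (CB1531) and its derivatives carry defined resistance determinants. Drugs, alone or in 1:1 molar mixtures, were diluted 2-fold from 100× stocks into Mueller–Hinton agar with aged (≥2 weeks) sheep blood (5% v/v). MIC read after 5 days at 35 °C under microaerobic conditions from a campylobacter gas-generating system.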"}, "Clostridioides difficile [10]": {"test_system": "Clostridioides difficile", "assay": "Antibacterial activity against rifampicin/fluoroquinolone-resistant Clostridioides difficile CB1942 harboring rpoBQ489K/gyrAD71Y/T82A mutant at 1:1 compound to metronidazole molar ratio measured after 3 days in presence of metronidazole", "details": "CB1942, 72 h, time 3 day"}, "Clostridioides difficile [11]": {"test_system": "Clostridioides difficile", "assay": "Antibacterial activity against rifampicin/fluoroquinolone-resistant Clostridioides difficile CB1940 harboring rpoBQ489K/gyrAA118S mutant measured after 3 days", "details": "CB1940, 72 h, time 3 day"}, "Gardnerella vaginalis [12]": {"test_system": "Gardnerella vaginalis", "assay": "Antibacterial activity against Gardnerella vaginalis ATCC 49145"}, "Staphylococcus aureus": {"test_system": "Staphylococcus aureus", "assay": "Antibacterial activity against Staphylococcus aureus ATCC 29213"}, "Veillonella parvula": {"test_system": "Veillonella parvula", "assay": "Antibacterial activity against Veillonella parvula ATCC 17745 MMX 1272"}, "Helicobacter pylori [13]": {"test_system": "Helicobacter pylori", "assay": "Antibacterial activity against rifampicin-resistant Helicobacter pylori CB1614 harboring rpoBL525I/D530N at 1:1 compound to metronidazole molar ratio measured after 5 days in presence of metronidazole by agar dilution method", "details": "CB1614, 120 h, time 5 day", "in_short": "as §1"}, "Prevotella intermedia": {"test_system": "Prevotella intermedia", "assay": "Antibacterial activity against Prevotella intermedia ATCC 25611 MMX 3002"}, "[14]": {"test_system": "Porphyromonas asaccharolytica", "assay": "Antibacterial activity against metronidazole-resistant Prevotella asaccharolytica MMX 3552"}, "Helicobacter pylori [15]": {"test_system": "Helicobacter pylori", "assay": "Antibacterial activity against Helicobacter pylori clinical isolate USA"}, "Clostridioides difficile [16]": {"test_system": "Clostridioides difficile", "assay": "Antibacterial activity against fluoroquinolone-resistant Clostridioides difficile CB1939 at 1:1 compound to metronidazole molar ratio measured after 3 days in presence of metronidazole", "details": "CB1939, 72 h, time 3 day"}, "Clostridioides difficile [17]": {"test_system": "Clostridioides difficile", "assay": "Antibacterial activity against rifampicin-resistant Clostridioides difficile CB1934 harboring rpoBQ489K mutant at 1:1 compound to metronidazole molar ratio measured after 3 days in presence of metronidazole", "details": "CB1934, 72 h, time 3 day"}, "Clostridioides difficile [18]": {"test_system": "Clostridioides difficile", "assay": "Antibacterial activity against Clostridioides difficile clinical isolate China"}, "Helicobacter pylori [19]": {"test_system": "Helicobacter pylori", "assay": "Antibacterial activity against Helicobacter pylori clinical isolate China"}, "Helicobacter pylori [20]": {"test_system": "Helicobacter pylori", "assay": "Antibacterial activity against rifampicin-resistant Helicobacter pylori CB1903 harboring rpoBD530V mutant at 1:1 compound to metronidazole molar ratio measured after 5 days in presence of metronidazole by agar dilution method", "details": "CB1903, 120 h, time 5 day", "in_short": "as §1"}, "Helicobacter pylori [21]": {"test_system": "Helicobacter pylori", "assay": "Antibacterial activity against rifampicin-resistant Helicobacter pylori CB1902 harboring rpoBV149F mutant at 1:1 compound to metronidazole molar ratio measured after 5 days in presence of metronidazole by agar dilution method", "details": "CB1902, 120 h, time 5 day", "in_short": "as §1"}, "Prevotella disiens [22]": {"test_system": "Prevotella disiens", "assay": "Antibacterial activity against Prevotella disiens MMX 3457"}, "Clostridioides difficile [23]": {"test_system": "Clostridioides difficile", "assay": "Antibacterial activity against rifampicin/fluoroquinolone-resistant Clostridioides difficile CB1942 harboring rpoBQ489K/gyrAD71Y/T82A mutant measured after 3 days", "details": "CB1942, 72 h, time 3 day"}, "Bacteroides uniformis": {"test_system": "Bacteroides uniformis", "assay": "Antibacterial activity against Bacteroides uniformis MMX 1277"}, "Fusobacterium nucleatum": {"test_system": "Fusobacterium nucleatum", "assay": "Antibacterial activity against Fusobacterium nucleatum ATCC 25586"}, "Bifidobacterium longum": {"test_system": "Bifidobacterium longum", "assay": "Antibacterial activity against Bifidobacterium longum ATCC 15707"}, "Helicobacter pylori [24]": {"test_system": "Helicobacter pylori", "assay": "Antibacterial activity against Helicobacter pylori ATCC 700392 at 1:1 compound to metronidazole molar ratio measured after 5 days in presence of metronidazole by agar dilution method", "details": "ATCC 700392, 120 h, time 5 day", "in_short": "as §1"}, "Actinomyces naeslundii": {"test_system": "Actinomyces naeslundii", "assay": "Antibacterial activity against Actinomyces naeslundii ATCC 1210"}, "Helicobacter pylori [25]": {"test_system": "Helicobacter pylori", "assay": "Antibacterial activity against metronidazole-resistant Helicobacter pylori CB1573 harboring rdxAR16S mutant measured after 5 days by agar dilution method", "details": "CB1573, 120 h, time 5 day", "in_short": "as §1"}, "Clostridioides difficile [26]": {"test_system": "Clostridioides difficile", "assay": "Antibacterial activity against Clostridioides difficile ATCC 9689"}, "Helicobacter pylori [27]": {"test_system": "Helicobacter pylori", "assay": "Antibacterial activity against rifampicin-resistant Helicobacter pylori CB1903 harboring rpoBD530V mutant measured after 5 days by agar dilution method", "details": "CB1903, 120 h, time 5 day", "in_short": "as §1"}, "[28]": {"test_system": "Bacteroides thetaiotaomicron", "assay": "Antibacterial activity against metronidazole-resistant Bacteroides thetaiotaomicron MMX 3409"}, "Prevotella bivia": {"test_system": "Prevotella bivia", "assay": "Antibacterial activity against Prevotella bivia ATCC 29303/MMX 5718"}},
  "data": [
    {"smiles": "CO[C@H]1/C=C/O[C@@]2(C)Oc3c(C)c(O)c4c(O)c(c(/C=N/N5CCN(C)CC5)c(O)c4c3C2=O)NC(=O)/C(C)=C\\C=C\\[C@H](C)[C@H](O)[C@@H](C)[C@@H](O)[C@@H](C)[C@H](OC(C)=O)[C@@H]1C", "note": "[RIFAMPIN]", "values": [
      {"measurement": "MIC", "setting": "Clostridioides difficile [1]", "value": "≤ 0.03", "unit": "µg/mL"},
      {"measurement": "MIC", "setting": "Clostridioides difficile [2]", "value": 2, "unit": "µg/mL"},
      {"measurement": "MIC", "setting": "Clostridioides difficile [3]", "value": 0.001, "unit": "µg/mL"},
      {"measurement": "MIC", "setting": "Prevotella disiens [4]", "value": 0.12, "unit": "µg/mL"},
      {"measurement": "MIC", "setting": "Clostridioides difficile [5]", "value": "≤ 0.03", "unit": "µg/mL"},
      {"measurement": "MIC", "setting": "Clostridioides difficile [6]", "value": "> 32", "unit": "µg/mL"},
      {"measurement": "MIC", "setting": "Clostridioides difficile [7]", "value": 0.25, "unit": "µg/mL"},
      {"measurement": "MIC", "setting": "Gardnerella vaginalis [8]", "value": 0.5, "unit": "µg/mL"},
      {"measurement": "MIC", "setting": "Peptostreptococcus sp.", "value": 1, "unit": "µg/mL"},
      {"measurement": "MIC", "setting": "Helicobacter pylori [9]", "value": 0.25, "unit": "µg/mL"},
      {"measurement": "MIC", "setting": "Clostridioides difficile [10]", "value": 2, "unit": "µg/mL"},
      {"measurement": "MIC", "setting": "Clostridioides difficile [11]", "value": "> 32", "unit": "µg/mL"},
      {"measurement": "MIC", "setting": "Gardnerella vaginalis [12]", "value": 0.5, "unit": "µg/mL"},
      {"measurement": "MIC", "setting": "Staphylococcus aureus", "value": 0.008, "unit": "µg/mL"},
      {"measurement": "MIC", "setting": "Veillonella parvula", "value": 4, "unit": "µg/mL"},
      {"measurement": "MIC", "setting": "Helicobacter pylori [13]", "value": 8, "unit": "µg/mL"},
      {"measurement": "MIC", "setting": "Prevotella intermedia", "value": 0.12, "unit": "µg/mL"},
      {"measurement": "MIC", "setting": "[14]", "value": 0.004, "unit": "µg/mL"},
      {"measurement": "MIC", "setting": "Helicobacter pylori [15]", "value": "≥ 0.007", "unit": "µg/mL"},
      {"measurement": "MIC", "setting": "Clostridioides difficile [16]", "value": "≤ 0.03", "unit": "µg/mL"},
      {"measurement": "MIC", "setting": "Clostridioides difficile [17]", "value": 2, "unit": "µg/mL"},
      {"measurement": "MIC", "setting": "Clostridioides difficile [18]", "value": 0.06, "unit": "µg/mL"},
      {"measurement": "MIC90", "setting": "Clostridioides difficile [18]", "value": "≥ 128", "unit": "µg/mL"},
      {"measurement": "MIC", "setting": "Helicobacter pylori [19]", "value": "≤ 0.06", "unit": "µg/mL"},
      {"measurement": "MIC90", "setting": "Helicobacter pylori [19]", "value": 0.5, "unit": "µg/mL"},
      {"measurement": "MIC", "setting": "Helicobacter pylori [20]", "value": 16, "unit": "µg/mL"},
      {"measurement": "MIC", "setting": "Helicobacter pylori [21]", "value": 8, "unit": "µg/mL"},
      {"measurement": "MIC", "setting": "Prevotella disiens [22]", "value": 0.5, "unit": "µg/mL"},
      {"measurement": "MIC", "setting": "Clostridioides difficile [23]", "value": "> 32", "unit": "µg/mL"},
      {"measurement": "MIC", "setting": "Bacteroides uniformis", "value": 0.5, "unit": "µg/mL"},
      {"measurement": "MIC", "setting": "Fusobacterium nucleatum", "value": 0.5, "unit": "µg/mL"},
      {"measurement": "MIC", "setting": "Bifidobacterium longum", "value": 0.5, "unit": "µg/mL"},
      {"measurement": "MIC", "setting": "Helicobacter pylori [24]", "value": 0.5, "unit": "µg/mL"},
      {"measurement": "MIC", "setting": "Actinomyces naeslundii", "value": 0.03, "unit": "µg/mL"},
      {"measurement": "MIC", "setting": "Helicobacter pylori [25]", "value": 0.5, "unit": "µg/mL"},
      {"measurement": "MIC", "setting": "Clostridioides difficile [26]", "value": 0.001, "unit": "µg/mL"},
      {"measurement": "MIC", "setting": "Helicobacter pylori [27]", "value": "> 32", "unit": "µg/mL"},
      {"measurement": "MIC", "setting": "[28]", "value": 0.5, "unit": "µg/mL"},
      {"measurement": "MIC", "setting": "Prevotella bivia", "value": 0.5, "unit": "µg/mL"}
    ]}
  ]
}
